# Tests used:
# pERK = experiment: IHC for pERK expression in tumour biopsies; assay type: in vivo, human; details: with enzalutamide, including two of the responders
# [1] = Plasma pharmacokinetics of capivasertib; assay type: in vivo, human
# Procedure, shortened: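 Venous blood was sampled serially up to 48 h post-dose on C0D1 (capivasertib alone) and on C2D1, C2D4 and C2D11 (with enzalutamide). Cmax, Tmax and AUC8h were derived. Geometric means of dose-normalised Cmax and AUC8h were compared between cycle 2 and cycle 0.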
# [2] = tested on: patients with metastatic castration-resistant prostate cancer; experiment: Treatment-related adverse events; assay type: in vivo, human; details: Total N=15, with enzalutamide
# Procedure, shortened: (§1)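 Open-label, single-centre 3+3 escalation in mCRPC. Capivasertib was given b.i.d. 4/7, starting at 320 mg with predefined escalation and de-escalation. A 7-day cycle 0 (single dose on D1) preceded 28-day cycles of capivasertib plus enzalutamide 160 mg daily. MTD/RP2D was the highest level with ≥6 patients and <1/3 with DLT. AEs were graded by CTCAE v4.0 from first dose to 30 days post-discontinuation. All treated patients were included.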
# pSer9 GSK3β = experiment: Pharmacodynamics: phosphorylated Ser9 GSK3β in platelet-rich plasma; assay type: in vivo, human; details: 400 mg alone (cycle 0)
# Procedure, shortened: (§2)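 mCRPC patients took a single capivasertib dose on cycle 0 day 1, followed by PK and PD sampling. Combination with enzalutamide 160 mg daily began at C1D1, with capivasertib b.i.d. on a 4/7 schedule. Platelet-rich plasma and hair follicles were assayed for pSer9 and total GSK3β and for pThr246 and total PRAS40. Statistics used one-way ANOVA with […] and Dunnett's tests, with P<0.05 as significant.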
# [3] = tested on: patients with metastatic castration-resistant prostate cancer; experiment: Phase I dose escalation; assay type: in vivo, human
# Procedure, shortened: as §1
# pThr246 PRAS40 = experiment: Pharmacodynamics: phosphorylated Thr246 PRAS40 in hair follicles; assay type: in vivo, human
# Procedure, shortened: as §2
# patients = details: 4 days on and 3 days off every week (4/7); cited from earlier work
# [4] = tested on: metastatic prostate cancer patients; details: overall population; marked benefit for PTEN loss; cited from earlier work
compound,measurement,setting,value
NC1(C(=O)N[C@@H](CCO)c2ccc(Cl)cc2)CCN(c2nc[nH]c3nccc2-3)CC1 [capivasertib],"pERK expression by IHC, post-treatment vs baseline",pERK,increased after treatment in three patients
same,patients in whom enzalutamide decreased both Cmax and AUC,[1]; compared with capivasertib monotherapy,11 out of 13
same,approximate mean decrease of Cmax and AUC,[1]; cycle 2 (with enzalutamide) compared with cycle 0 (monotherapy),~40%
same,"Hyper-glycaemia, Grade 3/4",[2],26.7%
same,mean decrease in pGSK3β compared with baseline,pSer9 GSK3β; 2 h after dose,56%
same,mean decrease in pGSK3β compared with baseline,pSer9 GSK3β; 4 h after dose,44%
same,mean decrease in pGSK3β compared with baseline,pSer9 GSK3β; 8 h after dose,22%
same,patients experiencing a DLT (maculopapular rash),"[3]; 400 mg b.i.d., with enzalutamide",1/6
same,RP2D (recommended phase II dose),"[3]; 4/7 schedule, with enzalutamide 160 mg daily",400 mg b.i.d.
same,fatal SAEs,[3]; all dose levels,no fatal SAEs
same,patients with dosing interruption or reduction,"[3]; beyond cycle 1, six of fourteen patients",42.9%
same,dosing interruptions or reductions due to AEs,"[3]; during the DLT period, five of nine patients",55.6%
same,AEs judged to be treatment-related,"[3]; of 259 AEs, safety population",42.5%
same,AEs reported,"[3]; safety population, all dose levels",259
same,mean percentage reduction in PRAS40,pThr246 PRAS40; 320 mg with enzalutamide,−34%
same,mean percentage reduction in PRAS40,pThr246 PRAS40; 320 mg without enzalutamide,38%
same,mean percentage reduction in PRAS40,pThr246 PRAS40; 400 mg with enzalutamide,22%
same,mean percentage reduction in PRAS40,pThr246 PRAS40; 400 mg without enzalutamide,23%
same,mean percentage reduction in PRAS40,pThr246 PRAS40; 480 mg with enzalutamide,40%
same,mean percentage reduction in PRAS40,pThr246 PRAS40; 480 mg without enzalutamide,26%
same,single-agent recommended phase II dose (RP2D),patients,480 mg b.i.d.
CC(C)NC[C@@H](C(=O)N1CCN(c2ncnc3c2[C@H](C)C[C@H]3O)CC1)c1ccc(Cl)cc1 [ipatasertib],"rPFS, abiraterone with vs without ipatasertib",[4],improved rPFS
